Experimental data: ChEMBL document CHEMBL1144664, “Design, synthesis, and SAR of new pyrrole-oxindole progesterone receptor modulators leading to 5-(7-fluoro-3,3-dimethyl-2-oxo-2,3-dihydro-1H-indol-5-yl)-1-methyl-1H-pyrrole-2-carbonitrile (WAY-255348)” (J Med Chem, 2008)

Columns and labels:
[1] = Drug level in cynomolgus monkey at 1 mg/kg, iv; assay type: ADME, organism-based, Macaca fascicularis; parameters: dose 1 mg/kg, route intravenous; details: in vivo
Rhesus monkey [2] = test: Effect on myometrial weight of rhesus monkey; assay type: functional, Macaca mulatta
Outline: (§1)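 Adult female rhesus macaques (n=3) with regular cycles dosed 10 mg/(kg·day) po in 2% Tween 80/0.5% methylcellulose with cherry flavoring for 28 days from cycle day 2. Serum estradiol and progesterone measured every 3 days. Necropsy on day 28. Uterine weights are of half the uterus; KI-67 and mitotic indices counted per 1000 cells. Values given as mean ± SE.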

[3] = Cmax in Sprague-Dawley rat at 5 mg/kg, po; assay type: ADME, organism-based; parameters: dose 5 mg/kg, route oral; details: in vivo
Outline: (§2)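 Female Sprague–Dawley rats dosed as 1-in-4 cassette or discrete studies. iv in DMSO/PEG200 20:80; po in aqueous 2% Tween 80/0.5% methyl cellulose. Parameters reported: C0, Cmax, t1/2, plasma clearance, Vss, AUC0-inf and %F.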

[4] = Drug level in cynomolgus monkey at […], iv; assay type: ADME, organism-based, Macaca fascicularis; parameters: dose 0.25 mg/kg, route intravenous; details: in vivo
[5] = Oral bioavailability in Sprague-Dawley rat at 5 mg/kg; assay type: ADME, organism-based; details: in vivo; outline: as §2
[6] = Volume of distribution at steady state in Sprague-Dawley rat at 1 mg/kg, iv; assay type: ADME, organism-based; parameters: dose 1 mg/kg, route intravenous; details: in vivo, read-out: Vdss; outline: as §2
Androgen receptor = molecular target: T1, Androgen receptor (Homo sapiens, UniProt P10275)
T1 sequence (P10275 whole entry): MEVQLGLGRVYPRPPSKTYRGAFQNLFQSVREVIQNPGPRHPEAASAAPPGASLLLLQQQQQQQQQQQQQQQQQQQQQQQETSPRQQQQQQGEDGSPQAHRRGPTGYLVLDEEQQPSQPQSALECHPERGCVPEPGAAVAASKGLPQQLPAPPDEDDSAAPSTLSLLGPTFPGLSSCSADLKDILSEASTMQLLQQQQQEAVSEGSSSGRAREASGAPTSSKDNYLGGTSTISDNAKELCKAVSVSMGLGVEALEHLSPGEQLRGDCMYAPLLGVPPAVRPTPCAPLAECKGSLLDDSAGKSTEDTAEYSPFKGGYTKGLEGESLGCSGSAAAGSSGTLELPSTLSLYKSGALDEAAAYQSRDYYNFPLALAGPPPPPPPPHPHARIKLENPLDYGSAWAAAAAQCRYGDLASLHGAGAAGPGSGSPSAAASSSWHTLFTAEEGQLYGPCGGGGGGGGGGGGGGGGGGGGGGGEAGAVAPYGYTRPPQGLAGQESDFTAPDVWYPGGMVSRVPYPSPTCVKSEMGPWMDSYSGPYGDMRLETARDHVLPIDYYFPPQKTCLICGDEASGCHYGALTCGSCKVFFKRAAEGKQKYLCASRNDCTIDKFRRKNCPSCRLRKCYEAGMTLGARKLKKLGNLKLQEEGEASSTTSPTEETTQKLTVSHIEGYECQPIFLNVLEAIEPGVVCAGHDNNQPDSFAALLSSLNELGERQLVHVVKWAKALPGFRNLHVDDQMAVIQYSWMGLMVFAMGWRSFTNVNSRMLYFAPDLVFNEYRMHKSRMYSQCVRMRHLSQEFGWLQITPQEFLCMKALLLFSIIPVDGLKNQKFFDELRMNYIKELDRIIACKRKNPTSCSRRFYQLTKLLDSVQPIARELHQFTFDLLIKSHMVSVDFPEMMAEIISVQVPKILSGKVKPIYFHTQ

[7] = AUC (0 to infinity) at steady state in cynomolgus monkey at 1 mg/kg, iv; assay type: ADME, organism-based, Macaca fascicularis; parameters: time infinity, dose 1 mg/kg, route intravenous; details: plasma
Rhesus monkey [8] = test: Effect on functionalis KI67 assessed as number of KI67 labeled cells of rhesus monkey; assay type: functional, Macaca mulatta; outline: as §1
[9] = AUC (0 to infinity) in Sprague-Dawley rat at 0.5 mg/kg, iv; assay type: ADME, organism-based; parameters: time infinity, dose 0.5 mg/kg, route intravenous; details: plasma
Rattus norvegicus [10] = species on record: Rattus norvegicus; test: Antagonist activity in rat uterus assessed as progesterone-induced decidualization response in stromal cells; assay type: functional
Outline: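 Female rat decidualization model: compound given orally in 0.5% methyl cellulose/2% Tween 80 to antagonize the progesterone-induced decidual response of uterine stromal cells. ED50 reported.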

[11] = Plasma clearance in Sprague-Dawley rat at 0.5 mg/kg, iv; assay type: ADME, organism-based; parameters: dose 0.5 mg/kg, route intravenous; outline: as §2
Cynomolgus monkey = test: Inhibition of ovulation in cynomolgus monkey assessed as luteal phase progesterone surge at 3 mg/kg; assay type: functional; details: Macaca fascicularis
Outline: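 Normally cycling cynomolgus monkeys dosed orally, daily at 1, 3 or 10 mg/kg (n=4–6) or vehicle (n=2), in 2% Tween 80/0.5% methylcellulose for 30 days from cycle day 2. Serum sampled three times weekly; progesterone measured by radioimmunoassay to detect a luteal-phase rise as the sign of ovulation.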

[12] = Cmax in cynomolgus monkey at 5 mg/kg, po; assay type: ADME, organism-based, Macaca fascicularis; parameters: dose 5 mg/kg, route oral; details: in vivo
Rattus norvegicus [13] = test: Drug level in Sprague-Dawley rat at 1 mg/kg, iv; assay type: ADME, organism-based; parameters: dose 1 mg/kg, route intravenous; details: in vivo; outline: as §2
Rhesus monkey [14] = test: Effect on basalis KI67 assessed as number of KI67 labeled cells of rhesus monkey; assay type: functional, Macaca mulatta; outline: as §1
[15] = Half life in Sprague-Dawley rat at 0.5 mg/kg, iv; assay type: ADME, organism-based; parameters: dose 0.5 mg/kg, route intravenous; details: in vivo; outline: as §2
[16] = Plasma clearance in cynomolgus monkey at […], iv; assay type: ADME, organism-based, Macaca fascicularis; parameters: dose 0.25 mg/kg, route intravenous
Rhesus monkey [17] = test: Effect on cell proliferation in rhesus monkey assessed as number of mitotic cells per 1000 cells
[18] = Oral bioavailability in cynomolgus monkey at 5 mg/kg; assay type: ADME, organism-based, Macaca fascicularis; details: in vivo

Cn1c(C#N)ccc1-c1cc(F)c2c(c1)C(C)(C)C(=O)N2
C0 [1]: 856 ng/mL | Activity (Rhesus monkey [2]): 1760 mg | Cmax [3]: 414 ng/mL | C0 [4]: 178 ng/mL | bioavailability [5]: 31% | Vd [6]: 2.4 L/kg | IC50 (Androgen receptor): 196 nM | AUC(0-inf) [7]: 2360 ng·h/mL | Activity (Rhesus monkey [8]): 105 | AUC(0-inf) [9]: 1980 ng·h/mL | ED50 (Rattus norvegicus [10]): 0.3 mg/kg | clearance [11]: 4 mL/min/kg | ED50 (Cynomolgus monkey): 1.6 mg/kg | Cmax [12]: 179 ng/mL | Drug uptake (Rattus norvegicus [13]): 528 ng/mL | Activity (Rhesus monkey [14]): 0 | half-life [15]: 9.5 h | clearance [16]: 7 mL/min/kg | Activity (Rhesus monkey [17]): 2.2 | bioavailability [18]: 49%
